One assay addresses GPI/LMMP (NK1R) (Cavia porcellus, UniProt P30547). The assay is described as follows: GPI/LMMP functional assay at NK1R. In kind it is cell-based, guinea pig. To be noted: at the concentration printed in the cell.
Assay [1] deals with T1, NK1R (Homo sapiens, UniProt P25103). In words: hNK1/CHO cell membrane radioligand binding assay. To be noted: binding ratio human/rat NK1.
Target sequence in this assay (P25103 whole entry): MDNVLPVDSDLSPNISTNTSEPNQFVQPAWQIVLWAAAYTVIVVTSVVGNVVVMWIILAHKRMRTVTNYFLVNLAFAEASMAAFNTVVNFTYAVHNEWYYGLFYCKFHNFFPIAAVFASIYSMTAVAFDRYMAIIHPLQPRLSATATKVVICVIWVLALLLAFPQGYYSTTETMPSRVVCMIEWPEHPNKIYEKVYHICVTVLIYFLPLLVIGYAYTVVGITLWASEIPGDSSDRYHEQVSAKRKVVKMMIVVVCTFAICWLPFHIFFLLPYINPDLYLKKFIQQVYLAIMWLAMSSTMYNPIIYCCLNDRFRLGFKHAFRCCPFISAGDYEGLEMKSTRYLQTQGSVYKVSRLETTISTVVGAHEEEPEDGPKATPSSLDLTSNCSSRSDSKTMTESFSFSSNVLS
In another assay the target is MOR (Homo sapiens, UniProt P35372). In kind it is cell-based.
For assay [2], the target named is T1, NK1R. The format is cell-based.
Target sequence in this assay (P25103 whole entry, species assumed): as the sequence (P25103 whole entry) above
The next assay deals with GPI (MOR). The assay is described as follows: Guinea pig isolated ileum. To be noted: IC50 μ / IC50 δ. In kind it is cell-based. A digest of the protocol:
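Male Hartley guinea pig ileum LMMP (0.1 Hz, 0.4 ms) and male ICR mouse vasa deferentia (0.5 g tension, Mg-free Krebs, 37 °C, O2/CO2 95:5; 0.1 Hz single pulses, 2.0 ms), electrically stimulated at supramaximal voltage.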

The next assay addresses μ opioid receptor (MOR). In kind it is binding.

MOR, sequence (P35372 whole entry): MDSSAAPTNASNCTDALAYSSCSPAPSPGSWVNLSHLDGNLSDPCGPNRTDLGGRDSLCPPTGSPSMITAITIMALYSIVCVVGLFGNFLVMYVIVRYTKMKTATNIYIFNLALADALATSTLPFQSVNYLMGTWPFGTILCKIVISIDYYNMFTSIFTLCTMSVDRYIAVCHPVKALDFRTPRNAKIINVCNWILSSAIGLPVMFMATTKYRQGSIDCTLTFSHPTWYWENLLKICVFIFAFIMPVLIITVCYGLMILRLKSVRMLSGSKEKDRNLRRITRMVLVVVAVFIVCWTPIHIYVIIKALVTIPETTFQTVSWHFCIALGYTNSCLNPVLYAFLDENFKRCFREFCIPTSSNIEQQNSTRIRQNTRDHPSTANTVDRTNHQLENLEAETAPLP
GPI/LMMP (NK1R), sequence (P30547 whole entry): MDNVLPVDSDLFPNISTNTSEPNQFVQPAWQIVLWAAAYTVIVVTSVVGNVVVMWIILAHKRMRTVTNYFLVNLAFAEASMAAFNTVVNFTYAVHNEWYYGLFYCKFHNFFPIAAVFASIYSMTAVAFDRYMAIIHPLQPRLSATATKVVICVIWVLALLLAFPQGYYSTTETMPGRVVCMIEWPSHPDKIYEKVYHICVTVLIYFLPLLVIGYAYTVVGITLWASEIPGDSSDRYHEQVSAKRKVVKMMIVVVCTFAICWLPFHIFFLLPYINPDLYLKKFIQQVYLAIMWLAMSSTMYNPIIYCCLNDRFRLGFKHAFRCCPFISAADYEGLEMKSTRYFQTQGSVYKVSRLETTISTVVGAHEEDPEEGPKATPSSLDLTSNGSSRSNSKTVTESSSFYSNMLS

With `Cc1cc(O)cc(C)c1C[C@H](N)C(=O)N[C@H](C)C(=O)NCC(=O)N[C@@H](Cc1ccccc1)C(=O)N1CCC[C@H]1C(=O)N[C@@H](CC(C)C)C(=O)N[C@@H](Cc1c[nH]c2ccccc12)C(=O)NCc1cc(C(F)(F)F)cc(C(F)(F)F)c1` [ligand 4], the “GPI/LMMP (NK1R) agonism” value on GPI/LMMP (NK1R) is “none at 100 nM”. Also, the “Ki^hNK1/Ki^rNK1” value at NK1R [1] is recorded as 1/19. Moreover, the “MOR/DOR IC50 ratio (cAMP assay)” value at MOR is recorded as 6/1. Further, the Kb at NK1R [2] worked out at 11 ± 10 nM. The “GPI/MVD IC50 ratio” value in the assay with GPI (MOR) is reported as 26/1. Also, the “Ki^μ/Ki^δ” value at μ opioid receptor (MOR) (binding ratio MOR/DOR) is on record as 3/1. Further, the “log[IC50±] (MOR)” value on μ opioid receptor (MOR) (log IC50 from nonlinear regression, MOR binding) was −8.63 ± 0.04.

The values are drawn from paper PMC5769151 (Journal of medicinal chemistry, 2015).
